Data from article PMC9312093 (ACS Bio & Med Chem Au, 2022).

Biological target: T1, human ERO1α (Homo sapiens, UniProt Q96HE7, C104A/C131A/C166A)
T1 sequence (Q96HE7 22-468 C104A/C131A/C166A): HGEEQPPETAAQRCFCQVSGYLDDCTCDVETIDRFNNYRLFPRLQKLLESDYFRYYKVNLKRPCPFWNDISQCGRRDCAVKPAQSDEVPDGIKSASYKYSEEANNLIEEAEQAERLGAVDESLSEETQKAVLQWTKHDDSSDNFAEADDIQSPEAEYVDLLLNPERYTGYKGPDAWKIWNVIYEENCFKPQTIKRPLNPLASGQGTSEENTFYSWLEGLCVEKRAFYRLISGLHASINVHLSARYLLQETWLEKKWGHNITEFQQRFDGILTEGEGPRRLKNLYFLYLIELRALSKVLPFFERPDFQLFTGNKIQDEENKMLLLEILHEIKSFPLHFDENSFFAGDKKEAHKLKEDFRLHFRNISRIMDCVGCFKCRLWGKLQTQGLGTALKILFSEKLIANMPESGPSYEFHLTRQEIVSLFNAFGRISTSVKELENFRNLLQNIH
Test: Recombinant ERO1α enzyme assay
Type: biochemical
Conditions: up to 200 µM; FAD covalent modifiers
Outline: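 Hyperactive human ERO1α (a.a. 22-468, C104A/C131A/C166A) and human PDI (a.a. 18-479) were used, each at 0.0625 mg/mL, with rising test compound concentrations. Activity was quantified by Amplex Red. Data are mean ± S.D. of 3 independent experiments, each run in triplicate.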

## N[C@@H]1C[C@H]1c1ccccc1 (racemic) [tranylcypromine]
  inhibition of ERO1α activity, concentration-response: did not inhibit
